≈ marks a conversion by molar mass, not a printed value.
Tests used:
Type in all cases: functional, cell-based
[1] = test system: MKN-28; assay: Cytotoxicity against human MKN28 cells after 48 hrs by MTT assay; details: MKN-28, 48 h
In short: (§1)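 MTT reduction assay. Cells in log-phase growth were seeded at 4 × 10⁴ cells/mL and exposed in four replicates to drug at 10⁻⁴–10⁻⁸ mol/L for 48 h at 37 °C in humidified 5% CO₂. MTT (5 mg/mL solution) was then added for a further 4 h. Formazan was dissolved in 10% SDS–5% isobutanol–HCl for 12 h at room temperature. OD was read at 570 and 630 nm, and IC50 was derived. Negative controls were saline or 1% or 0.1% DMSO.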

[2] = test system: K562; assay: Cytotoxicity against human K562 cells after 48 hrs by MTT assay; details: K562, 48 h; in short: as §1
[3] = test system: HL-60; assay: Cytotoxicity against human HL60 cells after 48 hrs by MTT assay; details: HL-60, 48 h; in short: as §1
[4] = Cytotoxicity against human HCT cells after 48 hrs by MTT assay; in short: as §1

`C=C1C(=O)[C@@]23[C@@H]4O[C@H]5O[C@@]2(O)[C@@H](O)[C@@H]2C(C)(C)CCC[C@]52[C@@H]3[C@@H](O)C[C@@H]14` [MACROCALIN B] gave an IC50 [1] of 1.68 µg/mL (≈ 4.64 µM), an IC50 [2] of 8.07 µg/mL (≈ 22.3 µM) and an IC50 [3] of 2.05 µg/mL (≈ 5.66 µM).
With `C=C1C(=O)[C@@]23[C@@H]4O[C@H]5O[C@@]2(O)[C@@H](O)[C@@H]2C(C)(C)CCC[C@]52[C@@H]3[C@@H](OC(C)=O)C[C@@H]14` [XEROPHILUSIN A] the IC50 [1] was 0.12 µg/mL (≈ 0.297 µM), the IC50 [2] was 2.22 µg/mL (≈ 5.49 µM) and the IC50 [3] was 0.45 µg/mL (≈ 1.11 µM).
For `C=C1C(=O)[C@@]23[C@@H]4O[C@H]5O[C@@]2(O)[C@@H](O)[C@@H]2C(C)(C)CCC[C@]52[C@@H]3CC[C@@H]14` [XEROPHILUSIN B], the IC50 [1] was 0.17 µg/mL (≈ 0.491 µM), the IC50 [2] was 0.73 µg/mL (≈ 2.11 µM) and the IC50 [3] was 0.29 µg/mL (≈ 0.837 µM).
`O=C1c2c(O)ccc(O)c2C(=O)c2c(NCCNCCO)ccc(NCCNCCO)c21` [MITOXANTRONE] showed an IC50 [1] of 0.02 µg/mL (≈ 0.045 µM), an IC50 [4] of 1.54 µg/mL (≈ 3.46 µM) and an IC50 [2] of 0.0334 µg/mL (≈ 0.0751 µM). For the same compound, the IC50 [3] was 0.29 µg/mL (≈ 0.652 µM).
